Measured values published in ChEMBL document CHEMBL4038268, “Methylpyrrole inhibitors of BET bromodomains” (Bioorg Med Chem Lett, 2017).

Tests used:
[1] = biological target: T1, Bromodomain-containing protein 4 (Homo sapiens, UniProt O60885); test: Binding affinity to BRD4 BD1 (K57 to E168 residues) (unknown origin) after 1 hr by Alexa-647-conjugated probe based TR-FRET assay
[2] = Oral bioavailability in mouse at 10 mg/kg; format: ADME, organism-based; conditions: in vivo
[3] = biological target: T2, Bromodomain and PHD finger-containing protein 3 (Homo sapiens, UniProt Q9ULD4); test: Inhibition of human BRPF3 (E588 to G701 residues) expressed in bacterial expression system by BROMOscan assay
T2 sequence (Q9ULD4 whole entry): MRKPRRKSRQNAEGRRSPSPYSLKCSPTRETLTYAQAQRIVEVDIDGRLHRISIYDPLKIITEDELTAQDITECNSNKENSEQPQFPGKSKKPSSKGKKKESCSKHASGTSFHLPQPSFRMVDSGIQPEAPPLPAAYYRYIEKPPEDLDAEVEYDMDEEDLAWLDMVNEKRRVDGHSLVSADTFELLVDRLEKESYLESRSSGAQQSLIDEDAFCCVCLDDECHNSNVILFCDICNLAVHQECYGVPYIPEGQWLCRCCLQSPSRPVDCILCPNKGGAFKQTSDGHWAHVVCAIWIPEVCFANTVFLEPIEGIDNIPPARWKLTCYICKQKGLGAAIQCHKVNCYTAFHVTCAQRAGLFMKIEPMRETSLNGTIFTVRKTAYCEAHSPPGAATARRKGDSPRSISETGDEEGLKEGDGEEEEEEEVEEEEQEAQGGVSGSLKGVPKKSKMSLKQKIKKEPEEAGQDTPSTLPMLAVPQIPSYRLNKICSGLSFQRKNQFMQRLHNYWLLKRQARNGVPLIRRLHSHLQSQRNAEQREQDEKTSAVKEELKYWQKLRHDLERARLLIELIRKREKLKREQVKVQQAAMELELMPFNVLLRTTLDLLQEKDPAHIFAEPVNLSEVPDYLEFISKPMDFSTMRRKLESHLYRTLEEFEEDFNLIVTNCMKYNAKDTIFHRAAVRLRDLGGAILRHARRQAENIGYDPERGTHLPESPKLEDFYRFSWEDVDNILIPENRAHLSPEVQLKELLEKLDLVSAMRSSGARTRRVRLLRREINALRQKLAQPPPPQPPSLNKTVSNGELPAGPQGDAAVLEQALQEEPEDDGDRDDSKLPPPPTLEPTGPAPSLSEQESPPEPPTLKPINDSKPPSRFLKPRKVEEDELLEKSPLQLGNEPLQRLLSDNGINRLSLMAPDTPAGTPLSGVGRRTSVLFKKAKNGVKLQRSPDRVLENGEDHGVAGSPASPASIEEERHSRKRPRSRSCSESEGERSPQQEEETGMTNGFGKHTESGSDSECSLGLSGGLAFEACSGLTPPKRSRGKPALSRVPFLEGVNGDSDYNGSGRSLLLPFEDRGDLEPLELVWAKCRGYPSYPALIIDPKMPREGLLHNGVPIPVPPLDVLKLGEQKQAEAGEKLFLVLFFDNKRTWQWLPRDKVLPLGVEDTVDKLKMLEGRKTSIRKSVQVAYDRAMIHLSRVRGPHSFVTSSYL

[4] = biological target: T3, E3 ubiquitin-protein ligase TRIM33 (Homo sapiens, UniProt Q9UPN9); test: Inhibition of human TRIM33-phd-bromo (D882 to A1087 residues) expressed in bacterial expression system by BROMOscan assay
T3 sequence (Q9UPN9 whole entry): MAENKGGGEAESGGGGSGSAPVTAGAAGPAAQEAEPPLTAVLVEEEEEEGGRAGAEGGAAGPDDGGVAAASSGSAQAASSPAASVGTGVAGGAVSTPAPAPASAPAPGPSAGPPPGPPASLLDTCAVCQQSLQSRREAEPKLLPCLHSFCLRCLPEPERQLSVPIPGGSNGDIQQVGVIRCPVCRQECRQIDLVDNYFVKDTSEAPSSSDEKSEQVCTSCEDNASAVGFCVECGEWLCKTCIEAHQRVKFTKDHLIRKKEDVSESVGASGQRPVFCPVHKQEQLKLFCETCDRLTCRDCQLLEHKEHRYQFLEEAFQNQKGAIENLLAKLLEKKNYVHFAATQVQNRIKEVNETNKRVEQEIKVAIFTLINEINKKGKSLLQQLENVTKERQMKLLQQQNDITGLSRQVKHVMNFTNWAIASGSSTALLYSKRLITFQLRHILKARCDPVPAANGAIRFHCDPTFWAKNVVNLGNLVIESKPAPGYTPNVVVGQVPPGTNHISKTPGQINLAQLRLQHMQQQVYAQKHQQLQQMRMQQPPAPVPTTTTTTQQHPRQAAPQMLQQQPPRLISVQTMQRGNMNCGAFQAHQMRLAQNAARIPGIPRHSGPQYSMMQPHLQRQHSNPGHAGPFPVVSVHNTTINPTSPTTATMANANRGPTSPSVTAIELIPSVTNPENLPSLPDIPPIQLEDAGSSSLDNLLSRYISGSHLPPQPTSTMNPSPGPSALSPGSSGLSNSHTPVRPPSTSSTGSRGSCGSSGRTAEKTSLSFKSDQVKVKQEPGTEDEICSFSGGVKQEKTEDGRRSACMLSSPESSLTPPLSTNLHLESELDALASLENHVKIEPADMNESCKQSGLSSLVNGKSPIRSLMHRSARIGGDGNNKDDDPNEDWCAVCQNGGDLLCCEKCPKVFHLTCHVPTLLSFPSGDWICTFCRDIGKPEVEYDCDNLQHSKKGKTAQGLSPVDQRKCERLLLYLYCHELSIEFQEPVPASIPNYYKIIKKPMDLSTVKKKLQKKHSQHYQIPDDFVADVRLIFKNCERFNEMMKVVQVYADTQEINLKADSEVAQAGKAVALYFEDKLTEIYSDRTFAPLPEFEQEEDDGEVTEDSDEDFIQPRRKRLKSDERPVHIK

Liver = test: Unbound intrinsic clearance in mouse liver microsomes; format: ADME, microsome
[5] = biological target: T1, Bromodomain-containing protein 4; test: Inhibition of BRD4 (unknown origin) expressed in human H1299 cells co-expressing HPV16-LCR/E2 after 24 hrs by Bright Glo-luciferase reporter gene assay; format: cell-based
Method in brief: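 Target-engagement reporter in an H1299-derived line carrying a stably integrated E2 expression cassette and an HPV-LCR-driven luciferase reporter. The read-out is BRD4-dependent E2-mediated transcriptional repression. EC50 is the mean of two measurements.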

[6] = biological target: Bromodomain adjacent to zinc finger domain protein 2A (Homo sapiens, UniProt Q9UIF9); test: Inhibition of human BAZ2A (M1792 to L1905 residues) expressed in bacterial expression system by BROMOscan assay
[7] = Half life in mouse at 3 mg/kg, iv; format: ADME, organism-based; conditions: in vivo
Plasma = test: Unbound clearance in mouse plasma at 3 mg/kg, iv; format: ADME, organism-based; conditions: in vivo
Protein polybromo-1 = Protein polybromo-1 (Homo sapiens, UniProt Q86U86); test: Inhibition of human PBRM1 bromodomain 2 (S178 to E291 residues) expressed in bacterial expression system by BROMOscan assay
Sequence of Protein polybromo-1 (Q86U86 whole entry, the tested form may be a part): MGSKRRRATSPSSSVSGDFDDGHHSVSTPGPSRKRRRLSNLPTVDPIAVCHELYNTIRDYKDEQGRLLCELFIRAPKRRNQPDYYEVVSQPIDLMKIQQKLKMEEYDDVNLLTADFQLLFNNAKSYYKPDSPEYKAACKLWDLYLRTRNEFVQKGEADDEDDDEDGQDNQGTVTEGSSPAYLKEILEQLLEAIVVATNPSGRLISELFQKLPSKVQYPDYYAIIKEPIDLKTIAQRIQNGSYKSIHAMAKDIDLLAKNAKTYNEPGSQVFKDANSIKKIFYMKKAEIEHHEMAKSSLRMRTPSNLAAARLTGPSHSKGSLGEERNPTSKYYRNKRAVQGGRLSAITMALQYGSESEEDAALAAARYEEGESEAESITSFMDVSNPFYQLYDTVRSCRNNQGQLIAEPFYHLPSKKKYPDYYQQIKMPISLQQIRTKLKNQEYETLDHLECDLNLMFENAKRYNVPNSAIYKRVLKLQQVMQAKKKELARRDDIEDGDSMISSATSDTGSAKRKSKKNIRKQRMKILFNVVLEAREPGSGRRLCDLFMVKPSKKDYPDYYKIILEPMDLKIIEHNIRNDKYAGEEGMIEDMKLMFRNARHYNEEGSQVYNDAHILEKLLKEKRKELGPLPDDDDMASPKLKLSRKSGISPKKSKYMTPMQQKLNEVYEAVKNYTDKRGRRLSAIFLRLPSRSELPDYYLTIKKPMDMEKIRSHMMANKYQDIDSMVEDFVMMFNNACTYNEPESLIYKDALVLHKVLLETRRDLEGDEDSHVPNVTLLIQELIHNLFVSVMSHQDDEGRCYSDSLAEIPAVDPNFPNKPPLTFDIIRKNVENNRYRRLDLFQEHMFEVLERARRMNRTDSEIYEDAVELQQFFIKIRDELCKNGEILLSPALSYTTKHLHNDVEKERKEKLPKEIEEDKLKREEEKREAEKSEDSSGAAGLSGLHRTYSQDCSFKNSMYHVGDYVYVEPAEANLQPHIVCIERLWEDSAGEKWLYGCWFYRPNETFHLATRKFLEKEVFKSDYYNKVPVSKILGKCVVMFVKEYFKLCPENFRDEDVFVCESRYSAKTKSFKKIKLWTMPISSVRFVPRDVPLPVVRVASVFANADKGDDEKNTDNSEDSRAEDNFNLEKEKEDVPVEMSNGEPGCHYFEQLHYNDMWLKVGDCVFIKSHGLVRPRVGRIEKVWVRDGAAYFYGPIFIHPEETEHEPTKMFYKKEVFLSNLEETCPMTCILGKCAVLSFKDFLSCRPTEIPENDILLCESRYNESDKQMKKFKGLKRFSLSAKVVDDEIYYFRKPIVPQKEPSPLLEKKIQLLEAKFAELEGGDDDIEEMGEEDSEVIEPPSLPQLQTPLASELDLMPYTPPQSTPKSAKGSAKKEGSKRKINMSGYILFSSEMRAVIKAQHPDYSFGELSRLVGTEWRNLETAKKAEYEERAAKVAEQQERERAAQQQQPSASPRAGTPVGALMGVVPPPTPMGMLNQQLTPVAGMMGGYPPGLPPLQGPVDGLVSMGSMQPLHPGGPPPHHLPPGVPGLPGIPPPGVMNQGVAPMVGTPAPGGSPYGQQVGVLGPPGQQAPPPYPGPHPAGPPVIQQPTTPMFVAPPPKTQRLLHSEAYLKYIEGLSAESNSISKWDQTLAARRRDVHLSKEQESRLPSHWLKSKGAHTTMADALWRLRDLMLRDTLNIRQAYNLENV

Sequence of Bromodomain adjacent to zinc finger domain protein 2A (Q9UIF9 whole entry, the tested form may be a part): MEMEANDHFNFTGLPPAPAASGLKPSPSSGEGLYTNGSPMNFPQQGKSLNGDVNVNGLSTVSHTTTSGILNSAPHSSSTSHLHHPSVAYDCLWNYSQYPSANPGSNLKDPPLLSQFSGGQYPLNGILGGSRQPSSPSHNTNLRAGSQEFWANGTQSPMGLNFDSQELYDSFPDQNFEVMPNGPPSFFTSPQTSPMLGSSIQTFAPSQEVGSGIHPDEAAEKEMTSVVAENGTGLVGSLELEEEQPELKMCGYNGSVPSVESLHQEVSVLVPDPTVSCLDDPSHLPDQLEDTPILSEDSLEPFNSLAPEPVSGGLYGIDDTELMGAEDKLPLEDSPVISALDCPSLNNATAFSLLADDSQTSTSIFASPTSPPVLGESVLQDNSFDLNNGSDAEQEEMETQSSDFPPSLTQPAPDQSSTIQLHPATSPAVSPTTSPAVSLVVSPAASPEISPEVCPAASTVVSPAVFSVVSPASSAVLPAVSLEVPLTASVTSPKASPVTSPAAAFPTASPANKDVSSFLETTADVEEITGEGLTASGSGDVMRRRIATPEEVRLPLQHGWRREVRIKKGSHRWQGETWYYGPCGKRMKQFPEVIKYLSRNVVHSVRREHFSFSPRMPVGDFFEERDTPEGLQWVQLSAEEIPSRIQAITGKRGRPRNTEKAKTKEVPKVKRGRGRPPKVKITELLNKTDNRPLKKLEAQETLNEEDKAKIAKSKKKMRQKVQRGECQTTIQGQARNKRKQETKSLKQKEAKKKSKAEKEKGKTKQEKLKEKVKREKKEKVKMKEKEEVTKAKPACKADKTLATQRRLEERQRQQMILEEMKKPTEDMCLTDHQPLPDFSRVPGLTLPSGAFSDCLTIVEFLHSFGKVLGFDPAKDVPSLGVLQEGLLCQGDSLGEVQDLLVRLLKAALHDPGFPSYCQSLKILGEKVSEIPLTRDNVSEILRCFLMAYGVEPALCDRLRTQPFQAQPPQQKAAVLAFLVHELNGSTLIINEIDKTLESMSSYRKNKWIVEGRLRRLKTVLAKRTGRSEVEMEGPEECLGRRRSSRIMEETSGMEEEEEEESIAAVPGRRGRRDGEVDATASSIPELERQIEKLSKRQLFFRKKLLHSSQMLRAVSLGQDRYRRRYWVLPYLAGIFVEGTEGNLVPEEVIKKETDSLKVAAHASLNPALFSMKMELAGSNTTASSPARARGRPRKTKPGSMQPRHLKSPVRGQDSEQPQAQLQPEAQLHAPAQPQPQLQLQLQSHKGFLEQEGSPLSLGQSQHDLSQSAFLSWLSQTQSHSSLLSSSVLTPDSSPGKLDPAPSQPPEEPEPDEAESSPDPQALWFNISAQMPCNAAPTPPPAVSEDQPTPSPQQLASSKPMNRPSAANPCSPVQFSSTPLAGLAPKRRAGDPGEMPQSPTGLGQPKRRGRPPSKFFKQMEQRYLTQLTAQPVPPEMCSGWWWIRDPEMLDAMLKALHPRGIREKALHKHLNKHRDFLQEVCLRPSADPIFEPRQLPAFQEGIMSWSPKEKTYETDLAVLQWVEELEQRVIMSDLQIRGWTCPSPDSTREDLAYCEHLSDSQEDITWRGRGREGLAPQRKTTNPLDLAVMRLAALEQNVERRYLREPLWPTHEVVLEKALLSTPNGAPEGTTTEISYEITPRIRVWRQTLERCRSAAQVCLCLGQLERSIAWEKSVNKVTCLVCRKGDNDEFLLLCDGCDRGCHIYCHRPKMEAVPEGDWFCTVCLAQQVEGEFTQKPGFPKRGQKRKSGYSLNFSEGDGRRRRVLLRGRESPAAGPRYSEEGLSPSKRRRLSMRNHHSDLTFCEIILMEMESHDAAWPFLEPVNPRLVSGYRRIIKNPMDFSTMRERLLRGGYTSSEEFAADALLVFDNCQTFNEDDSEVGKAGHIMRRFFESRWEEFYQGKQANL

Ki [1]	bioavailability [2]	IC50 [3]	IC50 [4]	CL free (Liver)	EC50 [5]	IC50 [6]	half-life [7]	CL free (Plasma)	IC50 (Protein polybromo-1)	Compound
0.034 µM	32%	> 10 µM	> 10 µM	< 115 mL/min/kg	0.29 µM	> 10 µM	1.3 h	233 mL/min/kg	> 10 µM	Cc1[nH]c(-c2cc(S(C)(=O)=O)ccc2Oc2ccc(F)cc2F)c2c1C(=O)NCC2
0.077 µM	57%	> 10 µM	> 10 µM	200 mL/min/kg	0.15 µM	10 µM	2.5 h	267 mL/min/kg	> 10 µM	Cn1cc(-c2cc(S(C)(=O)=O)ccc2Oc2ccc(F)cc2F)c2cc[nH]c(=O)c21

Compound	Ki [1]	bioavailability [2]	IC50 [3]	IC50 [4]	CL free (Liver)	EC50 [5]	IC50 [6]	half-life [7]	CL free (Plasma)	IC50 (Protein polybromo-1)
Cc1[nH]c(-c2cc(NS(C)(=O)=O)ccc2Oc2ccccc2)c2c1C(=O)CCC2	0.018 µM	30%	> 10 µM	> 10 µM	917 mL/min/kg	0.051 µM	10 µM	0.6 h	1400 mL/min/kg	> 10 µM
